# Results collected from several papers.
# Each line is one published result; the experiments were not run side by side.
# Target: Tyrosine-protein kinase Fer (FER, Homo sapiens, UniProt P16591)
SMILES,observed,action,method,concentration,endpoint,result
Cc1nn(C)cc1-c1nc2c(N3CCN(Cc4ccc(Cl)cc4)CC3)c(Cl)cnc2[nH]1,binding,,competition with immobilised ligand,1 µM,remaining binding,100%
CC(C)(C)c1cc(C=C(C#N)C#N)cc(Br)c1O,enzyme activity,inhibitor,,0.5 µM,remaining activity,100%
Cn1cc(-c2cc(F)cc(N3CCn4c(cc5c4CCCC5)C3=O)c2CO)cc(Nc2ccc(N3CCN(C4COC4)CC3)cn2)c1=O,enzyme activity,inhibitor,,0.1 µM,inhibition,10%
CCn1cnc2c(Nc3cccc(Cl)c3)nc(N[C@H]3CCCC[C@H]3N)nc21,enzyme activity,inhibitor,,0.5 µM,remaining activity,86.8%
Cn1cncc1[C@@](O)(COc1ccc(C#N)cc1-c1ccc(OC(F)(F)F)cc1)c1ccc(C#N)cc1,cell-free assay,,competition with immobilised ligand,1 µM,remaining binding,100%
COc1cc(Nc2ncc(F)c(Nc3ccc4c(n3)NC(=O)C(C)(C)O4)n2)cc(OC)c1OC,binding,,competition with immobilised ligand,10 µM,inhibition,78%
Cn1cc(-c2cccc(N3CCc4c(sc5c4CC(C)(C)C5)C3=O)c2CO)cc(Nc2ccncn2)c1=O,enzyme activity,inhibitor,,1 µM,inhibition,9%
C#Cc1n[nH]c2c(-c3cn([C@@H](C)c4ccccc4)c(=O)[nH]c3=O)cc(F)cc12,enzyme activity,inhibitor,,0.1 µM,inhibition,1.5%
COc1ncccc1-c1cnn2ccc(N3CCN(C(=O)OC(C)C)CC3)nc12,binding,,competition with immobilised ligand,1 µM,remaining binding,100%
C#Cc1n[nH]c2c(-c3cn([C@@H](C)c4ccccn4)c(=O)[nH]c3=O)cc(F)cc12,enzyme activity,inhibitor,,0.1 µM,inhibition,3.7%
Nc1ncc(-c2nc(N3CCOCC3)nc(N3CCOCC3)n2)c(C(F)F)n1,binding,,competition with immobilised ligand,10 µM,remaining binding,67%
